Screening results (PubChem BioAssay)
A selection: hits, their analogues and other compounds. The true share with any hit is near 3%.
PfHsp90 yeast 2: inhibits growth of yeast expressing Plasmodium falciparum Hsp90; inhibition, % at 9.4 µM; S. cerevisiae expressing PfHsp90, BacTiter-Glo ATP, 48 h; yeast lacking PDR1 and PDR3 efflux regulators; 310,000 compounds, 0.32% hits;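 active means every replicate shows inhibition above about 80%, whatever the replicate mean, limit read from the data; inconclusive means mean inhibition reaches the set limit but some replicate falls short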
T cruzi inh: T. cruzi replication inhibition; T. cruzi beta-gal in NIH3T3, luminescence, 90 h; inhibition, % (test concentration not listed); 300,000 compounds, 1.4% hits;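 active means mean inhibition across valid replicates above about 55%, limit read from the data; inconclusive means mean below that limit but half or more replicates reach it; inactive means mean below it, under half of replicates reach it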;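 further: signal also drops with host cell toxicity which is not excluded here; higher percent means less beta-gal luminescence so fewer parasites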
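Material: NIH/3T3 host cells with β-galactosidase reporter T. cruzi; Input: 5,000 host fibroblasts per well; Medium: DMEM, 2% fetal bovine serum; Compound: 50 nL DMSO compound solution per well; Schedule: 3 h host attachment, then at least 90 h co-culture; Detection: luminescent β-galactosidase signal after 60 min lysis.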
PvdQ inh: P. aeruginosa PvdQ acylase inhibition; purified PvdQ acylase, fluorescence plate reader; inhibition, % at 10 µM; 340,000 compounds, 0.063% hits; in the data active means inhibition above about 30%, passing the limit was not always enough; inconclusive means no clear call, values can overlap the other calls
HSF-1 act: increases HSF-1 driven luciferase reporter signal; AID 504408; NIH3T3-HGL HSF-1 luciferase reporter, MG132, 8 h; 100% = twice DMSO control signal; activation, % at 9 µM; 300,000 compounds, 1.7% hits;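 active means mean replicate activation of at least 50% with a set share of replicates each reaching 50%; inconclusive means only one of those two conditions met; inactive means mean below 50% and too few replicates reaching it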
CaV13 FRET inh: Disruptors of the CACNA1D IQ motif to Ca2+-dependent inactivation inhibitor domain association, primary screening, Förster resonance energy transfer in intact living … | HEK cells, CFP/YFP FRET ICDI-IQ, plate reader, 10 min; percent FRET-ratio fall versus neutral wells | inhibition, % at 12.3 µM | 340,000 compounds, 0.098% hits | AID 743397;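 active means mean replicate inhibition of at least 30% and at least 1% of replicates passing that level; inconclusive means only one of the two criteria is met; inactive means neither criterion is met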
Glyco luc inh: N-linked glycosylation inhibition. 360,000 compounds, 0.23% hits. AID 588692. D54 ERlucT glycosylation luciferase reporter, 24 h; percent of 100 nM tunicamycin response. reporter increase, % at 12.5 µM;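 active means mean luciferase reporter signal, scaled so untreated is 0 and the glycosylation-blocking control 100, at or above a set limit in every replicate; inconclusive means mean reaches the limit but not every replicate does; inactive means mean below the limit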;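 further: luciferase carries N-glycosylation sites so blocking glycosylation raises the light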
Of the large screens only hits and unclear results are named; the others gave an inactive call.

N=C(N)SCc1cn(-c2ccccc2)nc1-c1ccc(Br)cc1	T cruzi inh 55
COc1nc(-c2ccccc2)ncc1S(=O)(=O)c1ccccc1	none
O=C(C=Cc1ccc2c(c1)OCO2)c1ccccc1	none (no result: PfHsp90 yeast 2, T cruzi inh, HSF-1 act)
O=C(NCC1CC1)c1ccc2c3n(nc2c1)-c1ccccc1CO3	HSF-1 act 57.9 (no result: PfHsp90 yeast 2)
COc1cc(Nc2c3c(nc4ccccc24)CCC3)cc(OC)c1OC	Glyco luc inh 49
O=C(CCS(=O)(=O)c1ccccc1)Nc1ccccn1	HSF-1 act 59
Clc1ccc(OCCn2ccnc2)cc1Cl	T cruzi inh 59.2
CN1CCN(CC(O)COCCOc2ccc(Br)cc2)CC1 (centres undefined)	T cruzi inh 59
OC(COc1ccc2cc(Br)ccc2c1)Cn1ccnc1 (centres undefined)	T cruzi inh 57.8
CC1CCN(c2nc3ccccc3nc2C(C#N)C(=O)OC2CCCCC2)CC1 (centres undefined)	none (no result: PfHsp90 yeast 2, CaV13 FRET inh)
COc1ccccc1NC(=O)CN1CCCCC1	none
CC(C)(C)C1C/C(=C/c2ccccn2)C(=O)/C(=C/c2ccccn2)C1 (centres undefined)	PfHsp90 yeast 2 99.9 (no result: CaV13 FRET inh)
O=C(NCc1ccc(Cl)cc1Cl)Nc1ccccc1	HSF-1 act 71.5
Cc1cc(C)cc(C(O)c2ncc(-c3cccc(C(F)(F)F)c3)[nH]2)c1 (centres undefined)	none (no result: PfHsp90 yeast 2, T cruzi inh, PvdQ inh, HSF-1 act)
O=C(CN1CCC(c2nc3ccccc3s2)CC1)N1CCCCC1	none
NC(=O)c1ncn([C@@H]2O[C@H](C(=O)N[C@H](Cc3c[nH]c4ccccc34)C(=O)N3CCN(C(=O)N4CCOCC4)CC3)[C@@H](O)[C@H]2O)n1	none (no result: PfHsp90 yeast 2, T cruzi inh, PvdQ inh, HSF-1 act, Glyco luc inh)
CC(=O)NC(c1cccc(F)c1)c1nc(-c2cnc3ccccc3c2)cs1 (centres undefined)	none (no result: PfHsp90 yeast 2, T cruzi inh, PvdQ inh, HSF-1 act)
CCCCCc1c(-c2ccc(Br)cc2)ncn1CCc1ccccc1OC	none (no result: PfHsp90 yeast 2, T cruzi inh, PvdQ inh, HSF-1 act, Glyco luc inh)
CC1CCCN(S(=O)(=O)c2cc(C(=O)NCCc3ccc(S(N)(=O)=O)cc3)ccc2Cl)C1 (centres undefined)	none (no result: T cruzi inh, HSF-1 act)
COc1ccc(-c2ccc(CN3C(C)C(=O)N(Cc4cn(CCC5OCCO5)nn4)CCS3(=O)=O)cc2)cc1 (centres undefined)	none (no result: PfHsp90 yeast 2, T cruzi inh, PvdQ inh, HSF-1 act)
Cc1ccc2c(c1)[C@H]1[C@H](CO2)[C@H](c2ccccc2)[C@]2(C)C(=O)Nc3ccc(Br)cc3C(=O)N12	Glyco luc inh 30 (no result: T cruzi inh, HSF-1 act)
O=C(O)c1ccc(/C=C2\SC(=S)N(NC(=O)c3ccccc3[N+](=O)[O-])C2=O)cc1	none
COc1ccc(/C=N/Nc2cc(C)nc3c(C)cccc23)cc1	T cruzi inh 74.2
CSc1nc(NCc2ccccc2)c2c3c(sc2n1)CN(C)CC3	T cruzi inh 55 (no result: PfHsp90 yeast 2)
CCN(CC)c1ccc(CNc2nc3ccccc3n2CCN2CCCCC2)cc1	T cruzi inh 60 (no result: HSF-1 act)
Clc1cccc(OCCCn2ccnc2)c1	none
Cn1c(=O)[nH]c(=O)c2c1nc([N+](=O)[O-])n2Cc1ccccc1	HSF-1 act 155
CC(C)NCC(O)COCCOc1ccc(Br)cc1 (centres undefined)	T cruzi inh 63
CCOC(=O)C(CC)(CC)C(=O)/C=C/c1cccc(Br)c1	HSF-1 act 251, Glyco luc inh inconclusive (no result: CaV13 FRET inh)
CSc1nnc(-c2ccc([N+](=O)[O-])cc2)o1	PvdQ inh 58
Cc1cc2ccccc2n1CCNC(=O)C(C)Oc1ccccc1 (centres undefined)	T cruzi inh 63
COc1cccc(C(=O)NCC2CCN(C(=O)C(=O)c3cc4ccccc4o3)CC2)c1	none (no result: PfHsp90 yeast 2, T cruzi inh, PvdQ inh, HSF-1 act, Glyco luc inh)
CCCCNc1cccc2c1S(=O)(=O)N[C@H](Cc1ccccc1)CO2	none (no result: PfHsp90 yeast 2, T cruzi inh, PvdQ inh, HSF-1 act, Glyco luc inh)
C/C(=N\Nc1nc2ccccc2s1)c1ccc(Br)s1	PfHsp90 yeast 2 115.0
Cc1nn(Cc2ccc(F)cc2)c(Cl)c1/C=N/NC(=O)c1cccnc1	none (no result: HSF-1 act)
Cc1sc(NC(=O)c2ccco2)c(CN2CCN(c3ccc(F)cc3)CC2)c1C	HSF-1 act 87
COc1ccc2c(c1)Cc1sc(NC(=O)c3ccco3)nc1-2	HSF-1 act 77 (no result: CaV13 FRET inh)
Clc1cccc(Cl)c1CSc1nnc(-c2ccncc2)s1	none
CC1(C(=O)OCC(=O)Nc2ccc3ccccc3c2)CC1(Cl)Cl (centres undefined)	HSF-1 act 66
N#Cc1cc2[nH]c3ccccc3c2[n+](-c2ccc([N+](=O)[O-])cc2)c1N	Glyco luc inh 28
Cc1cccc(CN2CCc3c([nH]c4ccccc34)C2)c1	none
COc1ccc(-c2nc(-c3ccc(Br)o3)no2)cc1OC	HSF-1 act 56.7
Cc1ccc(C)c(N2CCN(C(=O)CCc3nc(-c4cccc(Cl)c4)no3)CC2)c1	none (no result: T cruzi inh, HSF-1 act)
O=C(COc1ccc(Cl)cc1Cl)OCn1nnc2ccccc2c1=O	none
CN1CCN(/N=C/c2cccc(Cl)c2Cl)CC1	T cruzi inh 62
O=C(CN1CC[n+]2c(-c3cccs3)csc21)c1ccc(Br)cc1	T cruzi inh 60.0
COC(=O)c1cc2c(c3c4cc(OC)ccc4n(C(=O)c4ccccc4)c13)C(=O)N(C1CCCCC1)C2	none (no result: PfHsp90 yeast 2, T cruzi inh, PvdQ inh, HSF-1 act, Glyco luc inh)
COc1ccc2nc(C)cc(N/N=C/c3ccc(F)cc3)c2c1	T cruzi inh 60.8
O=c1c2c([N+](=O)[O-])cc([N+](=O)[O-])cc2sn1-c1ccc(Br)cc1	none (no result: T cruzi inh, HSF-1 act, CaV13 FRET inh)
Clc1cccc(CN2CCc3c([nH]c4ccccc34)C2)c1	T cruzi inh 59
COC(=O)CSc1nc2ccc(C)cc2cc1C#N	HSF-1 act 80
CCCCN(C(=O)/C=C/c1ccco1)c1c(N)n(CCC)c(=O)[nH]c1=O	HSF-1 act 76.4
c1ccc(CN2CCN(C3=Nc4cccc5cccc3c45)CC2)cc1	none (no result: CaV13 FRET inh)
CCOC(=O)CC(NC(=O)C1c2ccccc2Oc2ccccc21)c1ccccc1Cl (centres undefined)	HSF-1 act 102.2
C#CCNC(=O)c1cc2cccnc2nc1N	none (no result: PfHsp90 yeast 2, T cruzi inh, PvdQ inh, HSF-1 act, Glyco luc inh)
O=C(CCCN1C(=O)c2cccc3cccc(c23)C1=O)N1CCN(c2ccc(F)cc2)CC1	none
C[C@@]12C(=O)Nc3ccc(F)cc3C(=O)N1[C@H]1c3cc(Cl)ccc3OC[C@@H]1[C@@H]2c1ccccc1	Glyco luc inh 28 (no result: T cruzi inh, HSF-1 act)
c1ccc2oc(-c3csc(NCC4CCCO4)n3)cc2c1 (centres undefined)	HSF-1 act 52
